# Assays:
# [1] = test system: metabolism of JNJ-38877605 in human 12000×g liver supernatant; assay type: in vitro ADME; conditions: 5 μM 3H-JNJ-38877605, human 12000×g liver supernatant
# Procedure, shortened: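 5 μM 3H-labelled test compound incubated with human 12000×g liver supernatant, with and without specific inhibitors of aldehyde oxidase/CYP2C8 or of CYP-450. Metabolites identified by LC-MS and quantified via the 3H label. Read-out is % inhibition of formation of each metabolite and of summed metabolite formation.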
# [2] = phase I first-in-human dose escalation study, toxicity; assay type: in vivo
# [3] = pharmacokinetics in humans, phase I study; assay type: in vivo, human; conditions: patients
# Procedure, shortened: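 Patients received oral test compound once daily in 21-day cycles: 60 mg starting dose, with 10-40 mg OD levels added later. Blood was sampled at pre-specified times from cycle 1 day 1. Parent and N-desmethyl metabolite M2 were quantified in plasma. Cmax, tmax, t1/2, AUC and terminal elimination rate were calculated.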
# [4] = plasma metabolite profiling, rat; assay type: in vivo; conditions: 3H-JNJ-38877605 2.5 mg/kg, at about Cmax (1-4 h)
# [5] = plasma metabolite profiling, dog; assay type: in vivo; conditions: 3H-JNJ-38877605 2.5 mg/kg, at about Cmax (1-4 h)
# [6] = plasma metabolite profiling, rabbit; assay type: in vivo; conditions: 3H-JNJ-38877605 100 mg/kg, at about Cmax (1-4 h)
# [7] = plasma metabolite profiling, man; assay type: in vivo, human; conditions: 60 mg, at about Cmax (1-4 h)
# [8] = metabolite formation in human liver microsomes; assay type: in vitro ADME; conditions: 5 μM 3H-JNJ-38877605, 120 min
# Procedure, shortened: (§1)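 Radiolabelled (3H) test compound was incubated with human liver subcellular fractions (microsomes or 12000 ×g supernatant). Metabolites were identified by LC-MS and quantified only where a reference standard or 3H label existed. Parallel incubations included specific inhibitors, quercetin (aldehyde oxidase/CYP2C8) or 1-aminobenzotriazole (CYP-450). Results were expressed as % inhibition of metabolite formation.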
# [9] = metabolite formation in human liver 12000 ×g supernatant; assay type: in vitro ADME; conditions: 5 μM 3H-JNJ-38877605, 120 min
# Procedure, shortened: as §1
# [10] = 1-month non-GLP toxicology study in male rabbit, post-mortem kidney changes; assay type: in vivo; conditions: 1-month dosing; for Basophilia, corticotubular with basement membrane thickening, incidence / Dilatation, collecting ducts with amorphous material, incidence / Dilation, corticotubular, extending towards cortex, incidence / Fibrosis, cortical, incidence / Hypertrophy, corticotubular; with spicules and multinucleated cells, incidence: N 4
# c-Met Kinase = conditions: read-out: IC50 for c-Met Kinase in vitro; cited from earlier work
# Fms = conditions: of 246 kinases tested; cited from earlier work
# [11] = group 2: 50 mg/kg 3/week (150 mg/kg/week)
# [12] = group 3: 100 mg/kg 1/week (100 mg/kg/week)
# [13] = group 4: 200 mg/kg 1/week (200 mg/kg/week)
# [14] = group 5: 100 mg/kg 3/week (300 mg/kg/week)
# [15] = group 6: 50 mg/kg 1/day (350 mg/kg/week)
structure (smiles),measurement,setting,value
Nn1nnc2ccccc21 [1-aminobenzotriazole],"% inhibition of metabolite formation, M1/M2",[1],58%
same,"% inhibition of metabolite formation, M3",[1],1%
same,"% inhibition of metabolite formation, M4",[1],70%
same,"% inhibition of metabolite formation, UD (sum of all metabolite formation)",[1],19%
Cn1cc(-c2ccc3nnc(C(F)(F)c4ccc5ncccc5c4)n3n2)cn1 [JNJ-38877605],patients with grade 1 SCr increase,[2]; 40 mg OD,2/3
same,"serum creatinine (SCr) increase, CTCAE grade","[2]; 60 mg OD, all 5 subjects, asymptomatic",Grade 1
same,time to SCr increase after start of treatment,"[2]; 60 mg OD, in 4 patients",2 to 3 days
same,glomerular filtration rate by Cr51 measurement,"[2]; 1 patient, 40 mg cohort, cycle 1 day 21 (98 pre-treatment)",45 ml/min/1.73m^2
same,decrease of glomerular filtration rate by Cr51 measurement,"[2]; 1 patient, 40 mg cohort, pre-treatment to cycle 1 day 21",> 50%
same,renal toxicity,[2]; 10 and 20 mg OD,no indication of renal toxicity
same,accumulation after 21 days,[3]; oral OD,virtually no accumulation
same,plasma half-life,[3]; oral,short
same,time of Cmax after ingestion,[3]; oral,1.5 to 4 h
same,concentration in plasma,[4],1466 ngeq/ml
same,concentration in plasma,[5],575 ngeq/ml
same,concentration in plasma,[6],22836 ngeq/ml
same,concentration in plasma,[7],111 ngeq/ml
same,formation of metabolites after incubation of JNJ-38877605,[8],12.8
same,formation of metabolites after incubation of JNJ-38877605,[9],26.0
same,"Dilatation, collecting ducts with amorphous material, animals graded minimal",[10]; [11],3
same,"Dilatation, collecting ducts with amorphous material, animals graded moderate",[10]; [11],0
same,"Dilatation, collecting ducts with amorphous material, animals graded slight",[10]; [11],0
same,"Kidney weights, fold change vs control",[10]; [11],×0.93 fold
same,"Basophilia, corticotubular with basement membrane thickening, incidence",[10]; [11],2
same,"Dilatation, collecting ducts with amorphous material, incidence",[10]; [11],3
same,"Dilation, corticotubular, extending towards cortex, incidence",[10]; [11],0
same,"Fibrosis, cortical, incidence",[10]; [11],0
same,"Hypertrophy, corticotubular; with spicules and multinucleated cells, incidence",[10]; [11],1
same,"Dilatation, collecting ducts with amorphous material, animals graded minimal",[10]; [12],1
same,"Dilatation, collecting ducts with amorphous material, animals graded moderate",[10]; [12],0
same,"Dilatation, collecting ducts with amorphous material, animals graded slight",[10]; [12],3
same,"Basophilia, corticotubular with basement membrane thickening, incidence",[10]; [12],2
same,"Dilatation, collecting ducts with amorphous material, incidence",[10]; [12],4
same,"Dilation, corticotubular, extending towards cortex, incidence",[10]; [12],0
same,"Fibrosis, cortical, incidence",[10]; [12],0
same,"Hypertrophy, corticotubular; with spicules and multinucleated cells, incidence",[10]; [12],3
same,"Dilatation, collecting ducts with amorphous material, animals graded minimal",[10]; [13],0
same,"Dilatation, collecting ducts with amorphous material, animals graded moderate",[10]; [13],1
same,"Dilatation, collecting ducts with amorphous material, animals graded slight",[10]; [13],3
same,"Dilation, corticotubular, extending towards cortex, animals graded minimal",[10]; [13],2
same,"Dilation, corticotubular, extending towards cortex, animals graded slight",[10]; [13],1
same,"Fibrosis, cortical, animals graded minimal",[10]; [13],0
same,"Fibrosis, cortical, animals graded slight",[10]; [13],1
same,"Kidney weights, fold change vs control",[10]; [13],×1.20 fold
same,"Basophilia, corticotubular with basement membrane thickening, incidence",[10]; [13],4
same,"Dilatation, collecting ducts with amorphous material, incidence",[10]; [13],4
same,"Dilation, corticotubular, extending towards cortex, incidence",[10]; [13],3
same,"Fibrosis, cortical, incidence",[10]; [13],1
same,"Hypertrophy, corticotubular; with spicules and multinucleated cells, incidence",[10]; [13],4
same,"Dilatation, collecting ducts with amorphous material, animals graded minimal",[10]; [14],1
same,"Dilatation, collecting ducts with amorphous material, animals graded moderate",[10]; [14],1
same,"Dilatation, collecting ducts with amorphous material, animals graded slight",[10]; [14],2
same,"Dilation, corticotubular, extending towards cortex, animals graded minimal",[10]; [14],2
same,"Dilation, corticotubular, extending towards cortex, animals graded slight",[10]; [14],1
same,"Fibrosis, cortical, animals graded minimal",[10]; [14],2
same,"Fibrosis, cortical, animals graded slight",[10]; [14],0
same,"Kidney weights, fold change vs control",[10]; [14],×1.13 fold
same,"Basophilia, corticotubular with basement membrane thickening, incidence",[10]; [14],3
same,"Dilatation, collecting ducts with amorphous material, incidence",[10]; [14],4
same,"Dilation, corticotubular, extending towards cortex, incidence",[10]; [14],3
same,"Fibrosis, cortical, incidence",[10]; [14],2
same,"Hypertrophy, corticotubular; with spicules and multinucleated cells, incidence",[10]; [14],4
same,"Dilatation, collecting ducts with amorphous material, animals graded minimal",[10]; [15],0
same,"Dilatation, collecting ducts with amorphous material, animals graded moderate",[10]; [15],2
same,"Dilatation, collecting ducts with amorphous material, animals graded slight",[10]; [15],2
same,"Dilation, corticotubular, extending towards cortex, animals graded minimal",[10]; [15],2
same,"Dilation, corticotubular, extending towards cortex, animals graded slight",[10]; [15],1
same,"Fibrosis, cortical, animals graded minimal",[10]; [15],1
same,"Fibrosis, cortical, animals graded slight",[10]; [15],1
same,"Basophilia, corticotubular with basement membrane thickening, incidence",[10]; [15],4
same,"Dilatation, collecting ducts with amorphous material, incidence",[10]; [15],4
same,"Dilation, corticotubular, extending towards cortex, incidence",[10]; [15],3
same,"Fibrosis, cortical, incidence",[10]; [15],2
same,"Hypertrophy, corticotubular; with spicules and multinucleated cells, incidence",[10]; [15],4
same,IC50,c-Met Kinase,4.7 nM
same,selectivity for c-Met kinase relative to the next most potently inhibited kinase (Fms),Fms,> 833 fold
FC(F)(c1ccc2ncccc2c1)c1nnc2ccc(-c3cn[nH]c3)nn12 [M2],concentration in plasma,[4],136 ngeq/ml
same,concentration in plasma,[5],31 ngeq/ml
same,concentration in plasma,[6],6388 ngeq/ml
same,concentration in plasma,[7],3 ngeq/ml
O=c1c(O)c(-c2ccc(O)c(O)c2)oc2cc(O)cc(O)c12 [Quercetin],"% inhibition of metabolite formation, M1/M2",[1],75%
same,"% inhibition of metabolite formation, M3",[1],94%
same,"% inhibition of metabolite formation, M4",[1],73%
same,"% inhibition of metabolite formation, UD (sum of all metabolite formation)",[1],112%

# — article PMC4433755 (Clinical cancer research : an official journal of the …, 2015)
